# Assay results from ChEMBL document CHEMBL1153354, “Amide-containing diketoacids as HIV-1 integrase inhibitors: synthesis, structure-activity relationship analysis, and biological activity” (Bioorg Med Chem, 2009).
# Columns and labels:
# [1] = target: T1, Human immunodeficiency virus type 1 integrase (Human immunodeficiency virus 1, UniProt Q7ZJM1); assay: Inhibition of HIV1 integrase 3' processing activity
# How it was run: (§1)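 Wild-type IN (200 nM final) preincubated with inhibitor 30 min at 30 °C in buffer of 50 mM NaCl, 1 mM HEPES pH 7.5, 50 μM EDTA, 50 μM DTT, 10% glycerol, 7.5 mM MnCl2, 0.1 mg/mL BSA, 10 mM 2-mercaptoethanol, 10% DMSO, 25 mM MOPS pH 7.2. Then 20 nM 5'-32P-labeled linear oligonucleotide substrate added, 1 h further. Quenched with formamide/EDTA loading dye.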
# [2] = target: T1, Human immunodeficiency virus type 1 integrase; assay: Inhibition of HIV1 integrase strand transfer activity; how it was run: as §1
# T1 sequence (Q7ZJM1 whole entry): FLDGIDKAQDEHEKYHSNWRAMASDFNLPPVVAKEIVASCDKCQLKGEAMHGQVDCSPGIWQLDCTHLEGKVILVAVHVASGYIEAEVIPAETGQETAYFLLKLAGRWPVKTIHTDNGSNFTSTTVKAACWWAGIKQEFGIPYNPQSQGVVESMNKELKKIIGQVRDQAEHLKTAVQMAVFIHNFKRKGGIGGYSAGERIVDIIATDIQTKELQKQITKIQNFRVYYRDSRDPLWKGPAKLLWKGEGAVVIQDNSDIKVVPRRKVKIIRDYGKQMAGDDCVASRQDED
Structure (SMILES),IC50 [1] [µM],IC50 [2] [µM]
COc1ccc(C(=O)Nc2cccc(C(=O)/C=C(\O)C(=O)O)c2)cc1,95,19
O=C(O)/C(O)=C/C(=O)c1cccc(NC(=O)c2ccccc2Cl)c1,92,18
COc1ccccc1C(=O)Nc1cccc(C(=O)/C=C(\O)C(=O)O)c1,73,13
COc1cccc(C(=O)Nc2cccc(C(=O)/C=C(\O)C(=O)O)c2)c1,69,12
O=C(O)/C(O)=C/C(=O)c1cccc(NC(=O)c2ccco2)c1,> 100,33
O=C(Cc1ccccc1)Nc1cccc(C(=O)/C=C(\O)C(=O)O)c1,56,7
O=C(O)/C(O)=C/C(=O)c1cccc(NC(=O)c2ccc(O)cc2)c1,81,13
O=C(O)/C(O)=C/C(=O)c1cccc(NC(=O)c2cccc(Cl)c2)c1,57,15
O=C(O)/C(O)=C/C(=O)c1cccc(NC(=O)c2ccccc2)c1,> 100,31

# Compounds with a lower IC50 [1], results first:
IC50 [1] [µM],IC50 [2] [µM],Structure (SMILES)
48,10,Cc1cccc(C(=O)Nc2cccc(C(=O)/C=C(\O)C(=O)O)c2)c1O
42,11,COc1cc(/C=C/C(=O)Nc2cccc(C(=O)/C=C(\O)C(=O)O)c2)ccc1O
41,11,O=C(O)/C(O)=C/C(=O)c1cccc(NC(=O)c2ccccc2O)c1
30,11,COc1ccc(/C=C/C(=O)Nc2cccc(C(=O)/C=C(\O)C(=O)O)c2)cc1
26,7,O=C(/C=C/c1ccc(O)cc1)Nc1cccc(C(=O)/C=C(\O)C(=O)O)c1
22,7,O=C(/C=C/c1ccc(F)cc1)Nc1cccc(C(=O)/C=C(\O)C(=O)O)c1
18,4,O=C(/C=C/c1ccc(Cl)cc1)Nc1cccc(C(=O)/C=C(\O)C(=O)O)c1
8,2,O=C(O)/C(O)=C/C(=O)c1cccc(NC(=O)c2cc([N+](=O)[O-])cc([N+](=O)[O-])c2O)c1
